According to ChEMBL document CHEMBL1124545, “Tricyclic compounds as selective muscarinic receptor antagonists. 3. Structure-selectivity relationships in a series of cardioselective (M2) antimuscarinics” (J Med Chem, 1989):

Assays:
[1] = biological target: Muscarinic receptor M2 and M3 (Rattus norvegicus) (UniProt P08483+P10980); assay: Selectivity ratio for glandular muscarinic receptor 3 and cardiac muscarinic receptor 2 in rat
[2] = biological target: T1, Muscarinic acetylcholine receptor M3 (Rattus norvegicus, UniProt P08483); assay: Binding affinity for glandular muscarinic acetylcholine receptor M3 in rat assayed using 0.3 nM [3H]N-methylscopolamine as radioligand
Method in brief: (§1)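 1 mL homogenate incubated 45 min at 30 °C with 0.3 nM [3H]NMS plus varying unlabeled compound. Bound ligand separated by centrifugation, saline-washed pellet scintillation counted. Nonspecific binding defined with 1 µM racemic QNB. Run in quadruplicate.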

[3] = biological target: T2, Muscarinic acetylcholine receptor M2 (Rattus norvegicus, UniProt P10980); assay: Binding affinity to the rat cardiac muscarinic acetylcholine receptor M2 using 0.3 nM [3H]N-methylscopolamine as radioligand
T2 sequence (P10980 whole entry): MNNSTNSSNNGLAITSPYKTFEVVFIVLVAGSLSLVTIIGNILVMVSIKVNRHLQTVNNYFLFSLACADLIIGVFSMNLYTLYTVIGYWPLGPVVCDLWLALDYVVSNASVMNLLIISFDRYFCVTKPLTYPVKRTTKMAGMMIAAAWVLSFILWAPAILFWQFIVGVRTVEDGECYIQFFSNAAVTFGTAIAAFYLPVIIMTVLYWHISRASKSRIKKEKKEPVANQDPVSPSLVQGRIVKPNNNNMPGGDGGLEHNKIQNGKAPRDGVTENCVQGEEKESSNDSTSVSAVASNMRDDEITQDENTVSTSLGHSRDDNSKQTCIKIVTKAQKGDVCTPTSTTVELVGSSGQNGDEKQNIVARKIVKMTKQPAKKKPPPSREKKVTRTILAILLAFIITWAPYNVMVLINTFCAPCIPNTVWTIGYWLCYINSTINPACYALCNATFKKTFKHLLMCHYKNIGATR
Method in brief: (§2)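 Competition against 0.3 nM [3H]NMS in rat total heart homogenate (1:300 in 100 mM NaCl, 10 mM MgCl2, 20 mM HEPES, pH 7.4, cheesecloth-filtered). 1 mL homogenate incubated 45 min at 30 °C with a range of cold ligand concentrations. Pellets obtained by centrifugation, washed twice with saline, solubilized and counted. Nonspecific binding taken with 1 µM racemic QNB. Quadruplicate assays.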

[4] = biological target: T2, Muscarinic acetylcholine receptor M2; assay: Binding affinity of compound for cardiac Muscarinic acetylcholine receptor M2 in rat using 0.3 nM [3H]N-methylscopolamine as radioligand; method in brief: as §2
[5] = biological target: T1, Muscarinic acetylcholine receptor M3; assay: Binding affinity of compound for glandular Muscarinic acetylcholine receptor M3 in rat using 0.3 nM [3H]N-methylscopolamine as radioligand; method in brief: as §1
[6] = tested on: Muscarinic acetylcholine receptors M2 & M3 (Rattus norvegicus); assay: Selectivity ratio for glandular muscarinic receptor 3 and cardiac muscarinic receptor 2 in rat

Chain of Muscarinic receptor M2 and M3 (Rattus norvegicus) (P08483 whole entry, looked up, one chain of several): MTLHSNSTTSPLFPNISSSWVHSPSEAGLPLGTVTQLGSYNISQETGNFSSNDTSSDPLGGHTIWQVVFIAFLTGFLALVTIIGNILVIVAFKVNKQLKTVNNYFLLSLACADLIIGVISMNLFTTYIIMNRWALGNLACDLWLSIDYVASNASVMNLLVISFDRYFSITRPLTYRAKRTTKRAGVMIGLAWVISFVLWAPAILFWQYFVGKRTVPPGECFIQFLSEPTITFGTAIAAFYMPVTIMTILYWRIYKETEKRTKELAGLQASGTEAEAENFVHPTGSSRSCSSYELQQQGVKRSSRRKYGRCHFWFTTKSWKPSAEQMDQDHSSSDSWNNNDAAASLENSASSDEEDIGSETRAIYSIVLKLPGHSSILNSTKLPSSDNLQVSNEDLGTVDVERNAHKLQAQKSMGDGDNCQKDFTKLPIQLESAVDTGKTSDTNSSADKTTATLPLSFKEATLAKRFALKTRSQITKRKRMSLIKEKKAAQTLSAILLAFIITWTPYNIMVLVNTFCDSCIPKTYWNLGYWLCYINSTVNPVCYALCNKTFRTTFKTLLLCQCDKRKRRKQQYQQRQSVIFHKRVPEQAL
T1 sequence (P08483 whole entry): as the sequence (P08483 whole entry, looked up, one chain of several) above

SMILES | Ratio [1] | IC50 [2] [nM] | IC50 [3] [nM] | IC50 [4] [nM] | IC50 [5] [nM] | Ratio [6]
CCN(CC)CC1CCCCN1CC(=O)N1c2ccccc2C(=O)Nc2cccnc21 (stereo in doubt; 29) | 120 |  |  |  |  | 
CCN(CC)CC1CCCN(CC(=O)N2c3ccccc3C(=O)Nc3cccnc32)C1 (centres undefined) | 1.8 | 300 | 170 |  |  | 
CCNCC1CCCCN1CC(=O)N1c2ccccc2C(=O)Nc2cccnc21 (centres undefined) | 5 | 3000 | 600 |  |  | 
CCN(CC)CC1CCCCN1CC(=O)N1c2ccccc2C(=O)Nc2cccnc21 (stereo in doubt; 28) [OTENZEPAD] |  | 10000 | 400 |  |  | 
CCN(CC)CCC1CCCCN1CC(=O)N1c2ccccc2C(=O)Nc2cccnc21 (centres undefined) | 3 | 1000 | 330 |  |  | 
CCN(CC)CC1CCN(CC(=O)N2c3ccccc3C(=O)Nc3cccnc32)CC1 | 5 | 4000 | 800 |  |  | 
CCN(CC)CC1CCCCN1CC(=O)N1c2ccccc2C(=O)Nc2cccnc21 (stereo in doubt; 28) | 25 |  |  |  |  | 
CCN(CC)CC1CCCCCN1CC(=O)N1c2ccccc2C(=O)Nc2cccnc21 (centres undefined) | 7.5 | 15000 | 2000 |  |  | 
CCc1ccc2c(c1)C(=O)Nc1cccnc1N2C(=O)CN1CCCCC1CN(CC)CC (centres undefined) | 10 | 2000 | 200 |  |  | 
CCN(CC)CC1CCCCN1CC(=O)N1c2ccccc2C(=O)Nc2cccnc21 (stereo in doubt; 10) [OTENZEPAD] |  | 6000 |  |  |  | 
CCN(CC)CC1CCCCN1C(=O)N1c2ccccc2C(=O)Nc2cccnc21 (centres undefined) | > 2 | > 10000 | 5000 |  |  | 
CCN(CC)CC1CCCCN1CCC(=O)N1c2ccccc2C(=O)Nc2cccnc21 (centres undefined) | 2.7 | 600 | 220 |  |  | 
CCN(CC)CC1CCCCN1CC(=O)N1c2ccc(Br)cc2C(=O)Nc2cccnc21 (centres undefined) | 26.6 | 4000 | 150 |  |  | 
CCN(CC)CC1CCCCN1CC(=O)N1c2ccccc2C(=O)Nc2cccnc21 (stereo in doubt; 29) [OTENZEPAD] |  | 6000 | 50 |  |  | 
O=C1Nc2cccnc2N(C(=O)CN2CCCCC2CN2CCOCC2)c2ccccc21 (centres undefined) | < 4 | 4000 | > 1000 |  |  | 
CCCN(CCC)CC1CCCCN1CC(=O)N1c2ccccc2C(=O)Nc2cccnc21 (centres undefined) | 4 | 6000 | 1500 |  |  | 
CCN(CC)CC1CCCCN1CC(=O)N1c2ccccc2C(=O)Nc2cccnc21 (stereo in doubt; 10) | 42.8 |  |  |  |  | 
O=C1Nc2cccnc2N(C(=O)CN2CCCCC2CN2CCCCC2)c2ccccc21 (centres undefined) |  |  |  | 600 | 1500 | 2.5
CCN(CC)CC1CCCN1CC(=O)N1c2ccccc2C(=O)Nc2cccnc21 (centres undefined) | 13 | 2000 | 150 |  |  | 
O=C1Nc2cccnc2N(C(=O)CN2CCCCC2CN2CCCC2)c2ccccc21 (centres undefined) | 2.7 | 1500 | 560 |  |  | 

Results, then the compound that gave them:

Ratio [1] | IC50 [2] [nM] | IC50 [3] [nM] | IC50 [4] [nM] | IC50 [5] [nM] | Ratio [6] | SMILES
2.3 | 70 | 30 |  |  |  | CN(CC1CCCCN1CC(=O)N1c2ccccc2C(=O)Nc2cccnc21)C1CCCCCC1 (centres undefined)
37.5 |  | 40 |  |  |  | CCN(CC)CC1CCCCN1CC(=O)N1c2cc(Cl)ccc2C(=O)Nc2cccnc21 (centres undefined)
12.5 | 1500 | 120 |  |  |  | CCN(C)CC1CCCCN1CC(=O)N1c2ccccc2C(=O)Nc2cccnc21 (centres undefined)
2.5 | 150 | 60 |  |  |  | CN(CC1CCCCN1CC(=O)N1c2ccccc2C(=O)Nc2cccnc21)C1CCCCC1 (centres undefined)
7.1 | 1000 | 140 |  |  |  | CN(C)CC1CCCCN1CC(=O)N1c2ccccc2C(=O)Nc2cccnc21 (centres undefined)
2 | 200 | 100 |  |  |  | CCCCN(C)CC1CCCCN1CC(=O)N1c2ccccc2C(=O)Nc2cccnc21 (centres undefined)
28.5 | 2000 | 70 |  |  |  | CCN(CC)CC1CCCCN1CC(=O)N1c2cc(C)ccc2C(=O)Nc2cccnc21 (centres undefined)
3.3 | 200 | 60 |  |  |  | CCN(CC)CCCC1CCCCN1CC(=O)N1c2ccccc2C(=O)Nc2cccnc21 (centres undefined)
40 | 4000 | 100 |  |  |  | CCN(CC)CC1CCCCN1CC(=O)N1c2ccc(Cl)cc2C(=O)Nc2cccnc21 (centres undefined)
33.3 | 1000 | 30 |  |  |  | CCN(CC)CC1CCCCN1CC(=O)N1c2ccc(C)cc2C(=O)Nc2cccnc21 (centres undefined)
